Measured values from different studies.
Target: Vascular endothelial growth factor receptor 1 (FLT1, Homo sapiens, UniProt P17948)

SMILES | read-out | action | technique | tested at | quantity | value
COc1cc(/C=C/C(=O)CC(=O)/C=C/c2ccc(O)c(OC)c2)ccc1O | enzyme activity | inhibitor | – | 1 µM | activity vs control | 67%
C=CC(=O)Nc1cc(Nc2nccc(Nc3cc(Cl)c(F)cc3C(C)(C)O)n2)c(OC)cc1N1CC[C@@H](N(C)C)C1 | enzyme activity | inhibitor | – | 1 µM | inhibition | 0%
CNC(=O)c1cc2c(Oc3ccc(NC(=O)C4(C(=O)Nc5ccc(F)cc5)CC4)cc3)ccnc2cc1OC | enzyme activity | inhibitor | radiometric | 1 µM | inhibition | 106%
CC(C)(C)C(=O)c1sc(NC2CCCCC2)nc1N | enzyme activity | inhibitor | – | 10 µM | remaining activity | 82%
Nc1ncnc2occ(-c3ccc(NC(=O)Nc4cc(C(F)(F)F)ccc4F)cc3)c12 | cell-free assay | – | – | 20 µM | remaining signal | 0.55%
CC/C(=N\NC(=O)NCc1cccc(O)c1)c1ccc(O)c(C)c1O | enzyme activity | inhibitor | – | 0.1 µM | inhibition | 2.5%
CC(C)(O)[C@H]1CC[C@H](Nc2ccc3ncc(-c4cccc(C(F)(F)F)c4)n3n2)CC1 | enzyme activity | inhibitor | – | 1 µM | remaining activity | 92.5%
O=C1NC(=O)c2cc(Nc3ccc(F)cc3)c(Nc3ccc(F)cc3)cc21 | cell-free assay | – | – | 0.5 µM | remaining signal | 81.5%
Cc1ccc(Nc2nccc(N(C)c3ccc4c(C)n(C)nc4c3)n2)cc1S(N)(=O)=O | enzyme activity | inhibitor | – | 0.3 µM | inhibition | 100%
COc1cc(Cl)c(C(=O)N[C@@H](CN[C@H]2CC[C@@H](N)CC2)Cc2ccc(C#N)cc2)cc1-c1ccc(CN[C@H](C)c2ccc(C)cc2)o1 | enzyme activity | inhibitor | – | 1 µM | remaining activity | 102%
O=C(Nc1cnn(-c2csc(C(=O)NC3COC3)c2)c1)Nc1ccccc1Cl | enzyme activity | inhibitor | – | 5 µM | remaining activity | 101%
Nc1nc(Nc2ccccc2)sc1C(=O)c1c(F)cccc1F | enzyme activity | inhibitor | – | 10 µM | remaining activity | 17%
CC(C)CC(=O)N1CCc2nc(-c3ccc(Br)cc3)nc(N(C)Cc3ccccc3)c2C1 | cell-free assay | – | competition with immobilised ligand | 0.1 µM | remaining binding | 100%
COc1cc2ncnc(Nc3ccc(Oc4ccccc4)cc3C)c2cc1OC | enzyme activity | inhibitor | – | 1 µM | inhibition | -2%
O=S(=O)(NC1CCC(c2cc(F)ccc2F)(S(=O)(=O)c2ccc(Cl)cc2)CC1)C(F)(F)F (stereo not drawn) | cell-free assay | – | competition with immobilised ligand | 1 µM | remaining binding | 86%
COc1cc2nccc(Oc3ccc(NC(=O)c4c5n(n(-c6ccc(F)cc6)c4=O)CCCC5)cc3)c2cc1OC | enzyme activity | inhibitor | – | 0.1 µM | inhibition | 23%
CO[C@@H](C)c1c(Nc2ccc([C@@H](N(C)C(=O)C3CCS(=O)(=O)CC3)C(F)(F)F)cc2)cnc2cc(Cl)nn12 | cell-free assay | – | competition with immobilised ligand | 1 µM | remaining binding | 85%
Cc1cc(NC(=O)c2cccc3cc(-c4cccc5[nH]nc(N)c45)ccc23)ccc1F | enzyme activity | inhibitor | – | 0.1 µM | activity vs control | 2%
Cc1ccc(-n2nc(C(C)(C)C)cc2NC(=O)Nc2ccc(OCCN3CCOCC3)c3ccccc23)cc1 | enzyme activity | inhibitor | – | 10 µM | inhibition | 96%
CNCc1ccc(-c2cc(-c3nc(-c4ccc(S(=O)(=O)C(C)C)cc4)cnc3N)on2)cc1 | enzyme activity | inhibitor | – | 2 µM | inhibition | 83%
N#CC1(c2ccccn2)CCN(Cc2cc(C(=O)N3CCCC3)c(=O)n3ccccc23)CC1 | cell-free assay | – | competition with immobilised ligand | 1 µM | remaining binding | 100%
COc1cc(Nc2cnc(C#N)c(O[C@H](C)CN(C)C)n2)ncc1-c1cnn(C)c1 | enzyme activity | inhibitor | radiometric | 10 µM | remaining activity | 31%
O=C(O)[C@@H]1[C@@H](Cn2nnc3ccccc3c2=O)CC[C@H]1C(=O)c1ccc(OCCC2CCOCC2)cc1 | cell-free assay | – | competition with immobilised ligand | 1 µM | remaining binding | 100%
Cc1ccc(C(=O)Nc2ccc(CN3CCN(C)CC3)c(C(F)(F)F)c2)cc1C#Cc1cnc2cccnn12 | cell-free assay | – | – | 23.5 nM | remaining signal | 33%
CS(=O)(=O)NCC[C@H](NC(=O)c1cncc2c1cnn2-c1ccc(F)cc1)c1ccnc(S(C)(=O)=O)c1 | cell-free assay | – | competition with immobilised ligand | 1 µM | remaining binding | 90%
CC(C)(C)c1nc(-c2cccc(NS(=O)(=O)c3c(F)cccc3F)c2F)c(-c2ccnc(N)n2)s1 | enzyme activity | inhibitor | radiometric | 1 µM | remaining activity | 84%
CCCOc1ccc([C@@H]2[C@@H](C(=O)O)[C@H](c3ccc4c(c3)OCO4)CN2CC(=O)Nc2c(CC)cccc2CC)cc1 | cell-free assay | – | competition with immobilised ligand | 1 µM | remaining binding | 94%
CCN(CC)CCNC(=O)c1c(C)[nH]c(/C=C2\C(=O)Nc3ccc(F)cc32)c1C | enzyme activity | inhibitor | – | 0.3 µM | inhibition | 99%
CSc1cccnc1N1CCN(Cc2nc3ccccc3[nH]2)CC1 | cell-free assay | – | competition with immobilised ligand | 1 µM | remaining binding | 100%
N#CCCc1ccc2c(c1)-c1[nH]c3ccc([N+](=O)[O-])cc3c1CC(=O)N2 | cell-free assay | – | – | 0.5 µM | remaining signal | 99.7%
